The values below come from ChEMBL document CHEMBL4350976, “Sequence modification of heptapeptide selected by phage display as homing device for HT-29 colon cancer cells to improve the anti-tumour activity of drug delivery systems” (Eur J Med Chem, 2019).

Series [1] can be described thus: Retention time of the compound using 0.1% TFA in water and 0.1% TFA in acetonitrile-water (80:20 v/v) as eluents by RP-HPLC analysis. The class given is physicochemical. The procedure, abridged: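 Analytical RP-HPLC. Eluent A was 0.1% TFA in water and eluent B was 0.1% TFA in acetonitrile-water (80:20, v/v). Gradient: 0% B held to 5 min, then to 90% B at 50 min. Flow 1 mL/min, detection at 220 nm. The column was a Phenomenex Aeris Peptide XB-C18 (250×4.6 mm, 3.6 μm) or a Nucleosil C18 (5 μm, 100 Å, 250×4.6 mm), depending on the conjugate series.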

Series [2] is described as follows: Drug uptake in human HT-29 cells assessed as increase in fluorescence intensity at 25 uM incubated for 3 hrs by flow cytometry. It counts as ADME, cell-based. Conditions: ht-29, 3 h. (In general: Flow cytometry measures light scatter and fluorescence of single cells or particles in a stream.)
A short description of series [3]: Drug uptake in cytoplasm of living human HT-29 cells at 50 uM after 90 mins by fluorescence based confocal microscopic analysis. Conditions: ht-29, 1.5 h; call rule not given here. The class given is ADME, subcellular. The procedure, abridged: (§1)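 HT-29 cells were incubated with 50 µM compound in RPMI for 90 min. Imaging was by confocal microscopy, with Dau detected at 550–600 nm emission.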

Series [4] is described as follows: Stability in serum free medium at 30 uM incubated for 3 hrs by LC/MS analysis. The gist of the method:
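Conjugates (30 μM) were incubated at 37 °C in serum-free medium. Samples were taken at 0 and 3 h, quenched with acetic acid, lyophilised, desalted on C18 spin columns and analysed by LC-MS.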

Series [5] can be described thus: Aqueous solubility of compound in water. The conditions noted are these: buffer. It counts as physicochemical.
The next series deals with HT-29. Kind of series: Cytostatic activity against human HT-29 cells preincubated for 24 hrs under serum free condition followed by compound washout and further incubation for 48 hrs in presence of serum by MTT assay. The class given is functional, cell-based. The gist of the method: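 HT-29 cells were exposed to the compound for 24 h, washed, and kept a further 48 h. Viability was read by MTT. Absorbances were normalized to untreated controls and fitted by nonlinear regression to dose-response curves to give IC50.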
(In general: Tetrazolium dyes change colour on reduction, which living cells bring about.)

Series [6] in a line: Stability in 2.5% fetal bovine serum containing medium at 30 uM measured after 24 hrs by LC/MS analysis. The class given is ADME, cell-free, Bos taurus. The conditions noted are these: cattle. The procedure, abridged: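 Conjugates (30 μM) were incubated at 37 °C in medium containing 2.5% FBS. Samples were taken at 0, 3, 6 and 24 h, quenched with acetic acid, lyophilised, desalted on C18 spin columns and analysed by LC-MS. Cleavage products were identified by mass.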

The nature of series [7]: Drug uptake in nucleus of dead human HT-29 cells at 50 uM after 90 mins by fluorescence based confocal microscopic analysis. It counts as ADME, subcellular. The conditions noted are these: ht-29, 1.5 h. The gist of the method: as §1

Where a SMILES comes first, the peptide text is derived from it. The star is where a group is joined. X1 = COc1cccc2c1C(=O)c1c(O)c3c(c(O)c1C2=O)C[C@@](O)(/C(C)=N/OCC(=O)*)C[C@@H]3O[C@H]1C[C@H](N)[C@H](O)[C@H](C)O1

Consider `COc1cccc2c1C(=O)c1c(O)c3c(c(O)c1C2=O)C[C@@](O)(/C(C)=N/OCC(=O)N[C@@H](CC(C)C)C(=O)N[C@@H](CCCNC(=N)N)C(=O)N[C@@H](CCCNC(=N)N)C(=O)N[C@@H](Cc1ccc(O)cc1)C(=O)N[C@H](C(=O)N[C@@H](Cc1cnc[nH]1)C(=O)N[C@@H](CC(C)C)C(=O)N[C@@H](CO)C(=O)N[C@@H](Cc1ccc(O)cc1)C(=O)N[C@@H](C)C(=O)N[C@H](C(N)=O)[C@@H](C)O)C(C)C)C[C@@H]3O[C@H]1C[C@H](N)[C@H](O)[C@H](C)O1` (X1-LRRYVHLSYAT-NH2), for which, in series [1], the Retention_time is 28.9 min. In addition, the Drug uptake result in series [2], in series [3] and in series [7] was “Active” in each case. For the same molecule, the Stability entry in series [4] and in series [6] was “Stable” in each case. Moreover, the solubility entry in series [5] is recorded as “Soluble”. Besides, in the series on HT-29, the half-inhibitory concentration (IC50) (usually the concentration that gives 50% inhibition) stood at 24.8 µM.
